Series [1] concerns MCF7. In words: Cytotoxicity in human MCF7 cells assessed as reduction in cell survival incubated for 72 hrs by MTS assay. The following applies: MCF7, 72 h. The series is classed as functional, cell-based. Summed up: (§1)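 MCF-7 breast adenocarcinoma cells in E-MEM with 10% FBS, L-alanyl-L-glutamine, nonessential amino acids, sodium pyruvate and sodium bicarbonate at 37 °C, 5% CO2. Plated at 2000 cells/well and left 24 h, then treated 72 h across a concentration range. MTS for 1 h, read at 485 nm. Survival relative to 1% DMSO and 0.5% Triton X-100 controls. IC50 by regression on eight concentrations. Three independent experiments, mean ± SD.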
On the technique in general: Tetrazolium assays rely on reduction of a dye to a coloured formazan, in cell work by metabolically active cells.

For series [2], the system named is A2058. Kind of series: Cytotoxicity in human A2058 cells assessed as reduction in cell survival incubated for 72 hrs by MTS assay. The series is classed as functional, cell-based. Particulars: A2058, 72 h. Summed up: (§2)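 A2058 human melanoma cells grown in D-MEM with 10% FBS and L-alanyl-L-glutamine at 37 °C, 5% CO2. Seeded at 2000 cells/well and allowed to adhere 24 h. Exposed to a range of concentrations for 4, 24, 48 or 72 h. MTS added for 1 h, then absorbance read at 485 nm. Survival normalised to 1% DMSO (negative) and 0.5% Triton X-100 (positive) controls. Triplicate wells, three independent experiments.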

Series [3] concerns HT-29. In words: Cytotoxicity in human HT-29 cells assessed as reduction in cell survival incubated for 72 hrs by MTS assay. Type of series: functional, cell-based. The following applies: HT-29, 72 h. Summed up: (§3)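 HT-29 colon adenocarcinoma cells kept in RPMI with 10% FBS and L-alanyl-L-glutamine at 37 °C, 5% CO2. Seeded at 2000 cells/well and left 24 h before 72 h exposure to various concentrations. MTS reagent for 1 h, then absorbance at 485 nm. Survival scaled between 1% DMSO and 0.5% Triton X-100 controls. IC50 from eight concentration points. Means ± SD of three independent determinations.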

Series [4] deals with MRC5. Kind of series: Cytotoxicity in human MRC5 cells assessed as reduction in cell survival incubated for 72 hrs by MTS assay. Type of series: cell-based. Particulars: MRC5, 72 h. Summed up:
(§4)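 Nonmalignant MRC-5 lung fibroblasts in supplemented E-MEM (10% FBS, glutamine, NEAA, pyruvate, bicarbonate) at 37 °C, 5% CO2. Seeded at 4000 cells/well and allowed 24 h to adhere. Exposed to ranging concentrations for 24 or 72 h. MTS added for 1 h, absorbance at 485 nm. Survival normalised to 1% DMSO and 0.5% Triton X-100 controls. Triplicates, three independent experiments.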

The test system of series [5] is A2058. Kind of series: Cytotoxicity in human A2058 cells assessed as reduction in cell survival at 0.313 to 10 uM incubated for 4 hrs by MTS assay. Type of series: functional, cell-based. Summed up: as §2
For series [6], the system named is A2058. In words: Cytotoxicity in human A2058 cells assessed as reduction in cell survival incubated for 24 hrs by MTS assay. The series is classed as functional, cell-based. Particulars: A2058, 24 h. Summed up: as §2
The test system of series [7] is MRC5. Kind of series: Cytotoxicity in human MRC5 cells assessed as reduction in cell survival by MTS assay. The series is classed as cell-based. The following applies: TDE = time-dependent effect. Summed up: as §4
The subject of series [8] is A2058. Kind of series: Cytotoxicity in human A2058 cells assessed as reduction in cell survival incubated for 48 hrs by MTS assay. The following applies: A2058, 48 h. The series is classed as functional, cell-based. Summed up:
as §2

Series [9] has as its system MRC5. Kind of series: Cytotoxicity in human MRC5 cells assessed as reduction in cell survival incubated for 24 hrs by MTS assay. Type of series: cell-based. Particulars: MRC5, 24 h. Summed up: as §4
The test system of series [10] is A2058. In words: Cytotoxicity in human A2058 cells assessed as reduction in cell survival by MTS assay. Type of series: functional, cell-based. The following applies: TDE = time-dependent effect. Summed up: as §2
For series [11], the system named is HT-29. Kind of series: Cytotoxicity in human HT-29 cells assessed as reduction in cell survival by MTS assay. The following applies: TDE = time-dependent effect. Type of series: functional, cell-based. Summed up:
as §3

In series [12] the test system is MCF7. Kind of series: Cytotoxicity in human MCF7 cells assessed as reduction in cell survival by MTS assay. Type of series: functional, cell-based. Particulars: TDE = time-dependent effect. Summed up: as §1

Activity calls are given as the source filed them. No cut-off for these calls is given here. Where only a bound is given, the exact number is not on record here.

As to `CO[C@H]1[C@H](O)C2=NC(=O)N[C@@]23N2c4cc(Br)c(Br)c(Br)c4[C@H]4CC(=O)N1[C@]42C[C@H](Cl)C3(C)C`, the IC50 with MCF7 [1], in the series with A2058 [2], with HT-29 [3] and with MRC5 [4] was above 50 µM throughout.

Regarding `CC1(C)[C@@H](Cl)C[C@]23[C@@H]4CC(=O)N2C=CC2=NC(=O)N[C@@]21N3c1cc(Br)c(Br)cc14`, the IC50 (as a rule, the midpoint of a concentration-inhibition curve) in the series on MCF7 [1] was determined as 2.4 µM; in the series on A2058 [2], 2.7 µM; in the series with HT-29 [3], 2.5 µM; in the series on MRC5 [4], 5.3 µM.

As for `CC1(C)[C@@H](Cl)C[C@]23[C@@H]4CC(=O)N2C=CC2=NC(=O)N[C@@]21N3c1cc(Br)ccc14`, the half-maximal inhibitory concentration (IC50) in the series on MCF7 [1] was 23 µM; in the series on A2058 [2], 20 µM; with HT-29 [3], 21 µM; in the series with MRC5 [4] it was 30 µM.

With `CC1(C)[C@@H](Cl)C[C@]23[C@@H]4CC(=O)N2C=CC2=NC(=O)N[C@@]21N3c1cc(Br)c(Br)c(Br)c14`, the result in the series on A2058 [5] was inactive. The concentration for half-maximal inhibition (IC50) in the series with A2058 [6] was 2.8 µM; in the series on MCF7 [1], 2.1 µM; in the series with A2058 [8], 1.8 µM; with MRC5 [9] it was above 10 µM; in the series with A2058 [2] it was 1.4 µM; in the series on HT-29 [3], 1.9 µM. Further, the IC50 with MRC5 [4] amounted to 2.7 µM. For the same compound, the Activity result with MRC5 [7], in the series on A2058 [10], in the series on HT-29 [11] and in the series with MCF7 [12] was “Tde” in each case.

`CC1(C)[C@@H](Cl)C[C@]23[C@@H]4CC(=O)N2C=CC2=NC(=O)N[C@@]21N3c1cc(Br)cc(Br)c14`: the concentration for half-maximal inhibition (IC50) is 8.5 µM with MCF7 [1], 6.7 µM in the series on A2058 [2], 10 µM with HT-29 [3] and 9.6 µM with MRC5 [4].

The record behind these values is ChEMBL document CHEMBL4130581, “Securamine Derivatives from the Arctic Bryozoan Securiflustra securifrons” (J Nat Prod, 2017).
